# According to the RNAGym collection of RNA variant scans (doi:10.1126/science.aae0568):
# Fewer inactive variants are shown than the library holds.
# B1: tRNA (parent)
# chain: GUUCCGUUGGCGUAAUGGUAACGCGUCUCCCUCCUAAGGAGAAGACUGCGGGUUCGAGUCCCGUACGGAACG
# Variants of: B1
# Experiment: yeast fitness relative to wild type (ratio to wild type); higher = fitter; tRNA-Arg(CCU), competitive growth, 37 C, YPD
# Outline: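 The tRNA-Arg(CCU) gene variants were made by chemical synthesis with a 3% per-site mutation rate at 69 sites and inserted at the native genomic locus of Saccharomyces cerevisiae. After pooling, the strains were competed in YPD at 37°C for 24 hours in six parallel replicates. Gene amplicons from the start population and each end population were read by 100-nucleotide paired-end sequencing, and Darwinian fitness relative to wild type was taken from genotype frequency changes. Genotypes needed ≥ 100 starting reads, and estimates < 0.5 were set to 0.5.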
row,Variant,yeast fitness
1,C11U G51A,0.727
2,G48C A57C,0.594
3,G23C C29A G38A A57G,≤ 0.5
4,U7C G58A G67A,0.62
5,U8A A36G G44A,0.527
6,C22G C30U C49A A57U C61U,0.548
7,G18A A37U C61U U64A,≤ 0.5
8,A21G A43U C61A,≤ 0.5
9,C5U G44A G68A,0.522
10,U2C G12C A14G C29U,≤ 0.5
11,A40C G63A,0.815
12,G12A G18C C33U A69C,0.528
13,C27G A36U G39C A69C,0.548
14,G6A A36G,0.89
15,C22U U28A C34G G38A G51A,≤ 0.5
16,A15U C27U,0.699
17,U7A C55G,≤ 0.5
18,U3A G17A C22U G48A C62A,≤ 0.5
19,G25C U26G G51C,≤ 0.5
20,U13G A70C,0.843
21,C29G U35G G41C C62U U64A,0.602

row,Variant,yeast fitness
1,C4G G9A A21C C22A,≤ 0.5
2,A15G G52U,0.73
3,G17C C24G U28A C30U G52A,≤ 0.5
4,C5G G6A G23A,≤ 0.5
5,U3C C5U C33G C34U G38C U47A,≤ 0.5
6,A20G G39C G48A,0.924
7,G9A C24G C30U A57G,≤ 0.5
8,C5U C30U C34G G38C A65C,≤ 0.5
9,A43C G44C C55G C62U,0.661
10,G6C U16G C62U,0.532
11,C11U A15C C27A G39C A65C,0.531
12,U8A G18A A69C,≤ 0.5
13,U8G A21G C27A U35A C62A A65C G67A,≤ 0.5
14,C24G C60A U64A,0.607
15,A15G C24G U26A G52A G68C,0.717
16,C34U C55U C60A,≤ 0.5
17,C4U G10C C24G C49U,≤ 0.5
18,C29G C30G C46G,0.521
19,A37G A43G C55A G56A,0.6
20,G9C U13A G25A A65U,≤ 0.5
21,U3C U32C G58C,1.04

row,Variant,yeast fitness
1,C4G G25A U54G,≤ 0.5
2,U16A A21G C31U C34G A45C C66G,≤ 0.5
3,C61U A69G,0.878
4,U13A A20G A36C G41C C61U,0.62
5,G6A C61A,0.66
6,A20G C22A C24U,0.589
7,C11U G39C C66U,0.558
8,U13A G56C A65C,≤ 0.5
9,C4G C11U A14G C46G C55G C61G,≤ 0.5
10,G12A G44C,0.727
11,G25C U32C A37G A69G A70G,≤ 0.5
12,A40C A43G,0.741
13,U54G C61A,≤ 0.5
14,C62G G68U,0.707
15,C4G G9C C22A G68U,≤ 0.5
16,A15C G17C A45U,≤ 0.5
17,U7A C29A G50C,≤ 0.5
18,C11G U16A U28C C29U G39A U59G U64A,≤ 0.5
19,C11G G18A A21C C49U,≤ 0.5
20,C5G C27U G67A,0.524
21,C33A A36U A37G,≤ 0.5

row,Variant,yeast fitness
1,G6A C27G A40C,0.545
2,C5U A43U G48A C61G A70C,≤ 0.5
3,C4G G6C C29G G63C,≤ 0.5
4,G48A A65C,0.901
5,A15U C27A C49G U64A,0.639
6,A37G C46U C55U,≤ 0.5
7,U3C U13A A20C C30G C31A,≤ 0.5
8,C5G G25A C61U,0.716
9,U7A A37G A40G A43G G52C U59G,0.556
10,A15U U28A C33G U64A,≤ 0.5
11,G10A A65G A70C,0.65
12,U3C C11U C31U,0.782
13,C4A A15C C55U G63C,≤ 0.5
14,U8C A43C C49G A57G,≤ 0.5
15,U13A G58C C60U C66G,0.574
16,C4U A15U A45C,0.611
17,A42G A45C,0.856
18,C29U C33A C34U C46G C66U,0.56
19,G12C A15G C24U A43G,0.522
20,G56A G67A,0.901
21,C27A A43C G44U,0.514
